Compound activity (PubChem)
STEP block: blocks human striatal-enriched tyrosine phosphatase | P54829 | recombinant STEP, OMFP fluorogenic substrate, fluorescence | inhibition, % at 20 µM | hit rate 0.25% among 360,000 | AID 588621;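 active means inhibition at 20 µM, scaled per plate between control wells, above about 37%, limit read from the data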
Target sequence (P54829 whole entry, looked up): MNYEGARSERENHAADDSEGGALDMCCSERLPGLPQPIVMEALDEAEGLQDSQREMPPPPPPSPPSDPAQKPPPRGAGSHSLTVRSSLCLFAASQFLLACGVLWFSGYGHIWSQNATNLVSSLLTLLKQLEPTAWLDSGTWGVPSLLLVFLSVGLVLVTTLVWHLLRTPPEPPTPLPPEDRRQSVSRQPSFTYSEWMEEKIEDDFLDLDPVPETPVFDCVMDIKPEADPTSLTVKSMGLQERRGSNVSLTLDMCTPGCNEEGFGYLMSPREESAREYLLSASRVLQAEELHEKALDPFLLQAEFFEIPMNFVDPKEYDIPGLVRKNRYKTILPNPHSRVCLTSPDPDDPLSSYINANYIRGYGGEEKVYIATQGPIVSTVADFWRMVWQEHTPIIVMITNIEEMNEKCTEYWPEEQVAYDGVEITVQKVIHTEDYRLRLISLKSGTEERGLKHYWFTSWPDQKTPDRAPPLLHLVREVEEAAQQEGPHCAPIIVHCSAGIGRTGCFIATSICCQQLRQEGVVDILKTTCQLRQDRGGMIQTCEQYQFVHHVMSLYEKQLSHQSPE
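material = STEP tyrosine phosphatase | reagent = fluorogenic phosphatase substrate OMFP at 25 µM final | doses = single compound dose of 20 µM, 1% DMSO final | schedule = 20 min reaction, room temperature, in the dark | measured by = fluorescence, 480/540 nm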
SUMO1-SIM PPI: modulators of human SUMO1-mediated protein-protein interactions | AID 602429 | inhibition, % at 20 µM | hit rate 0.33% among 360,000 | P63165 | SUMO1 binding to a labelled peptide, TR-FRET, 1 h; in the data active means inhibition above about 37%
LMPTP inh: blocks human LMPTP phosphatase. P24666. inhibition, % at 20 µM. hit rate 0.22% among 360,000. recombinant LMPTP-A, OMFP fluorogenic substrate, fluorescence intensity. AID 651560;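 active means compounds that cut the enzyme signal by at least half of the control window in the single-dose screen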
Target sequence (P24666 whole entry, looked up): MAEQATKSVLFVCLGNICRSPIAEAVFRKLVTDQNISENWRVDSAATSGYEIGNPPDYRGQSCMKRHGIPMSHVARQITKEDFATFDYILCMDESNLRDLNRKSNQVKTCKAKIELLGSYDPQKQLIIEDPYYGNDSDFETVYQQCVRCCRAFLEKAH
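Test system – LMPTP-A enzyme · Amount – LMPTP-A at 0.625 nM final in the reaction · Buffer or medium – Bis-Tris pH 6.0, DTT, detergent · Reagent – OMFP 400 µM · Doses – single 20 µM dose · Schedule – reaction 50 min, room temperature, dark · Detection – fluorescence intensity of OMFP turnover product · Evaluation – percent inhibition versus substrate-only and uninhibited controls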
CFTR F508del cor: correctors of CFTR F508del function in bronchial epithelial cells | activity (quench increase), % at 7.58 µM | hit rate 0.36% among 350,000 | CFBE cells, YFP halide quenching; stimulated with forskolin plus potentiator P3; % fluorescence drop versus neutral controls | AID 720511;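 active means mean added fluorescence quench of at least 8% versus neutral control, with both replicates also reaching 8%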;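 further: cells transiently co-express mutant CFTR-F508del with the halide-sensitive YFP; corrector assay measuring rescue of mutant channel to the surface after 24 h compound exposure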
DNMT1 inh: DNMT1 (human) enzyme inhibition | P26358 | DNMT1 molecular beacon, Hinp1I cleavage, fluorescence | inhibition (reported as % activation of signal), % at 10 µM | hit rate 0.83% among 360,000 | AID 588458; in the data active means inhibition above about 50%
Scp-1 inhibitor: inhibitors of human Scp-1 phosphatase | Q9GZU7 | hit rate 0.88% among 340,000 | Recombinant Scp1, phosphopeptide, malachite green phosphate absorbance | inhibition, % at 20 µM;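 active means inhibition above about 50% at 20 µM, limit read from the data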
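Incubation: 45 min enzyme reaction at room temperature / System: truncated SCP-1 phosphatase (76-261aa) / Reagent: Phospho 17-mer peptide substrate / Buffer or medium: Acidic Tris acetate buffer with magnesium and detergent / Signal: absorbance at 630 nm / Doses: one concentration, 20 µM, with 1.0% DMSO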
Numbers stand for hits; i = inactive; nt = not tested or not shown; ! = not confirmed by another sample. Sampled rows, rich in hits. Any-hit rate of the full collection: about 1.6%.

SMILES	STEP block	SUMO1-SIM PPI	LMPTP inh	CFTR F508del cor	DNMT1 inh	Scp-1 inhibitor
CCOC(=O)C1CCCN(c2nc3ccccc3nc2NS(=O)(=O)c2ccc(C)cc2)C1 (stereo unspecified)	i	i	i	21	i	i
CC(=O)OCC1=C(C(=O)O)N2C(=O)C(NC(=O)COc3ccc(F)cc3)C2SC1 (stereo unspecified)	i	i	i	i	i	54
Cn1c(CC(=O)NCCO)c(Sc2ccccc2)c2ccccc21	i	i	i	nt	i	i
C/C(N)=C(/C#N)C(=O)CSc1nnc(Nc2c(C)cccc2C)s1	i	i	i	i	i	70.2
CC(C)NC(=O)Nc1ccc2c(c1)C(=O)N([C@H](C)CO)C[C@H](C)[C@@H](CN(C)S(=O)(=O)c1ccc(F)cc1)OCCCC[C@@H](C)O2	nt	nt	nt	i	nt	nt
Oc1cc2c(cc1O)C(c1ccccc1)CNCC2 (stereo unspecified)	i	i	i	9.5	i	i
Cc1ccc(N2C(=O)c3cccc4c(N)ccc(c34)C2=O)c2cccnc12	i	i	i	i	i	67
O=C(Cc1ccc(S(=O)(=O)N2CCOCC2)s1)NCC1CCCCC1	i	i	i	nt	i	i
C[C@@H]1CN([C@@H](C)CO)C(=O)c2cc(NS(=O)(=O)c3ccccc3)ccc2O[C@H]1CN(C)C(=O)Nc1ccc2c(c1)OCO2	nt	nt	nt	i	nt	nt
CC1(S(=O)(=O)O)CC(=O)c2ccccc2C1=O (stereo unspecified)	i	i	i	8.1	i	i
c1coc(CSSCc2ccco2)c1	i	i	i	i	101	i
CN(C)c1ccc(/C=C/c2nc3ccccc3c(=O)n2-c2ccc(C(=O)O)cc2)cc1	i	i	i	i	i	64
CCn1c(SCc2nc3sc(C(=O)O)c(C)c3c(=O)[nH]2)nc2ccccc21	i	40.7	i	nt	i	65.4
CCOC(=O)c1ccc(N2C(=O)c3n[nH]c(C)c3C2c2ccccn2)cc1 (stereo unspecified)	i	41	i	i	i	i
C[C@@H]1CN([C@H](C)CO)C(=O)c2cc(NS(=O)(=O)c3cn(C)cn3)ccc2O[C@@H]1CN(C)Cc1ccc(Oc2ccccc2)cc1	nt	nt	nt	i	nt	nt
COC(=O)c1c(Sc2ccccc2)c2ccccc2n1C	i	i	i	i	i	61
CCOC(=O)N1CCC(NC(=O)C(NS(=O)(=O)c2cccc3nsnc23)c2ccccc2)CC1 (stereo unspecified)	i	46	i	i	i	i
O=C(C[C@H]1CC[C@H]2NC[C@@H](O)COC[C@@H]2O1)NCCN1CCCCC1	nt	nt	nt	i	nt	nt
CCOc1ccc(Cl)cc1S(=O)(=O)n1cnc2ccccc21	i	i	i	nt	i	i
CN(C)C(=O)C(CCN1CCC(O)(c2ccc(Cl)cc2)CC1)(c1ccccc1)c1ccccc1	i	i	i	11	i	i
O=c1ccc2cc3c([nH]c4ccc(Br)cc43)oc-2c1O	i	i	51.6	nt	i	nt
CC(C)NC(=O)Nc1ccc2c(c1)C(=O)N([C@@H](C)CO)C[C@H](C)[C@H](CN(C)S(=O)(=O)c1cn(C)cn1)OCCCC[C@H](C)O2	nt	nt	nt	i	nt	nt
C[C@@H]1CN([C@H](C)CO)C(=O)c2cc(NS(=O)(=O)c3ccc(Cl)cc3)ccc2O[C@@H]1CN(C)Cc1ccc(C(F)(F)F)cc1	nt	nt	nt	i	nt	nt
CO[C@@H]1CN(C)C(=O)c2ccc(NC(=O)c3cccc(F)c3)cc2OC[C@@H](C)N(CC2CC2)C[C@@H]1C	nt	nt	nt	i	nt	nt
COc1ccccc1CNC(=O)Nc1nc(C(N)Cc2ccc(Cl)cc2)cs1 (stereo unspecified)	i	i	i	8.3	i	nt
SMILES	STEP block	SUMO1-SIM PPI	LMPTP inh	CFTR F508del cor	DNMT1 inh	Scp-1 inhibitor
O=C(O)CN1CCNCCN(CC(=O)O)CCNCC1	i	59	i	i	i	i
COc1ccc(F)cc1-c1cc(C(=O)Nc2ccc(NC(C)=O)cc2)[nH]n1	i	i	i	i	i	nt
Cc1c(C)c2ccc(OCC(=O)Nc3ccccn3)c(C)c2oc1=O	i	i	i	i	i	i
CCOC(=O)Cn1c(=NC(=O)c2cc(-c3cccs3)nc3ccccc23)sc2cc(S(N)(=O)=O)ccc21	i	i	i	nt	i	i
CCCCC(=NCCc1c(C)[nH]c2ccccc12)C1=C(O)CC(c2ccccc2)CC1=O (stereo unspecified)	i	i	i	8.6	i	i
COc1ccc(NC(=O)Nc2ccc3c(c2)C(=O)N([C@H](C)CO)C[C@H](C)[C@@H](CN(C)C(=O)c2ccccc2)OCCCC[C@@H](C)O3)cc1	nt	nt	nt	i	nt	nt
Cc1ccc(NC(=O)CSCc2ccco2)cc1	i	i	i	nt	i	i
CCOc1ccc(S(=O)(=O)Nc2cc(SCC(=O)O)c(O)c3ccccc23)cc1	i	i	i	i	i	i
O=C(COC(=O)/C=C/c1ccccc1[N+](=O)[O-])NC1CCS(=O)(=O)C1 (stereo unspecified)	i	i	i	i	i	i
Cc1noc(C)c1S(=O)(=O)N(C)C[C@@H]1Oc2ccc(NC(=O)NC3CCCCC3)cc2CC(=O)N([C@@H](C)CO)C[C@@H]1C	nt	nt	nt	i	nt	nt
C[C@@H]1CN([C@H](C)CO)C(=O)c2cccc(NC(=O)c3cnccn3)c2O[C@@H]1CN(C)C(=O)Nc1ccc(F)cc1	nt	nt	nt	i	nt	nt
Cc1ccc(/C=N/NC(=O)C2COc3ccccc3O2)s1 (stereo unspecified)	i	i	i	11	i	i
COc1cccc(-c2nnc(SCC(=O)NC3CCS(=O)(=O)C3)n2C)c1 (stereo unspecified)	i	i	i	20.7	i	i
CNC[C@@H]1OCCCC[C@@H](C)Oc2ccc(NS(=O)(=O)c3ccc(F)cc3)cc2C(=O)N([C@@H](C)CO)C[C@@H]1C	nt	nt	nt	i	nt	nt
O=c1cc2oc3cc(O)c(O)cc3c(-c3ccccc3[N+](=O)[O-])c-2cc1O	i	i	90.2	i	i	i
Nc1nc(N2CCN(C(=O)c3ccco3)CC2)nc2ccccc12	i	i	i	nt	i	i
Oc1ccc(Nc2nc3ccccc3nc2Nc2ccc(O)cc2)cc1	i	i	i	nt	i	60
CNc1ccccc1	i	i	i	i	i	i
CC[n+]1c(C)sc2c3ccsc3ccc21	i	i	i	i	i	i
COc1ccc(S(=O)(=O)N(C)C[C@H]2Oc3c(NC(=O)C4CC4)cccc3C(=O)N([C@@H](C)CO)C[C@H]2C)cc1	nt	nt	nt	i	nt	nt
Cc1cc(C)c2nc(Cl)c(CN(Cc3ccco3)C(=O)Nc3ccccc3C)cc2c1	i	i	i	11	i	i
CCCNC(=O)N1C[C@@H](O)COC[C@H]2O[C@@H](CC(=O)NCc3ccc(Cl)c(Cl)c3)CC[C@@H]21	nt	nt	nt	i	nt	nt
